MT1-MMP act inh: blockers of MT1-MMP proenzyme processing, primary screen, HT1080 RFP-PRO-GFP cells, GFP/RFP fluorescence. hit rate 0.061% among 360,000. GFP/RFP ratio fluorescence, overnight; percent of plate control window, DMSO zero. GFP/RFP ratio change, % at 20 µM. Matrix metalloproteinase-14 (Homo sapiens), P50281. AID 651647, 2012;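 active means GFP/RFP ratio change of at least 30% with cell ATP level not reduced by more than half and red fluorescence within 50% of control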
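Compound: 20 µM single dose, 1% DMSO / System: HT1080 RFP-PRO-GFP cells / Controls: DMSO and RFP-L50D-GFP cell wells / Read-out basis: GFP/RFP fluorescence ratio / Schedule: overnight compound exposure at 37 °C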
ADAM10 inh: human ADAM10 inhibitors, primary screen, biochemical, QFRET, HTS; Disintegrin and metalloproteinase domain-containing protein 10 (Homo sapiens), O14672; recombinant ADAM10, EDANS/DABCYL FRET peptide cleavage, 3 h; inhibition, % at 7 µM; hit rate 0.62% among 370,000; AID 720582, 2013;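 active means inhibition above a per-campaign cutoff equal to the mean of compounds falling between control-based bounds plus 3 SD, cut at about 20% in these data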;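 further: 0% = DMSO wells while the 100% control is not disclosed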
MPTP inh: mitochondrial permeability transition pore inhibitors, primary screen, biochemical, isolated mouse mitochondria, absorbance; inhibition, % at 10 µM; hit rate 1.4% among 360,000; Ca2+ swelling absorbance, 30 min;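 active means inhibition of 50% or more, scaled per plate between neutral and stimulator controls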;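 further: 0% = DMSO wells given calcium and 100% = 1 mM EGTA wells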
ADAM17 inh: ADAM17 inhibitors, primary screen, biochemical, QFRET; Disintegrin and metalloproteinase domain-containing protein 17 (Homo sapiens), P78536; AID 720648, 2013; hit rate 0.83% among 370,000; inhibition, % at 6.95 µM; recombinant ADAM17, EDANS/DABCYL FRET peptide cleavage;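 active means inhibition above the mean of compounds lying between control limits plus 3 SD, set per campaign, cut at about 8.5% in these data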;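 further: 0% = DMSO-only wells as the low control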
Target sequence (P78536 215-824 limits assumed): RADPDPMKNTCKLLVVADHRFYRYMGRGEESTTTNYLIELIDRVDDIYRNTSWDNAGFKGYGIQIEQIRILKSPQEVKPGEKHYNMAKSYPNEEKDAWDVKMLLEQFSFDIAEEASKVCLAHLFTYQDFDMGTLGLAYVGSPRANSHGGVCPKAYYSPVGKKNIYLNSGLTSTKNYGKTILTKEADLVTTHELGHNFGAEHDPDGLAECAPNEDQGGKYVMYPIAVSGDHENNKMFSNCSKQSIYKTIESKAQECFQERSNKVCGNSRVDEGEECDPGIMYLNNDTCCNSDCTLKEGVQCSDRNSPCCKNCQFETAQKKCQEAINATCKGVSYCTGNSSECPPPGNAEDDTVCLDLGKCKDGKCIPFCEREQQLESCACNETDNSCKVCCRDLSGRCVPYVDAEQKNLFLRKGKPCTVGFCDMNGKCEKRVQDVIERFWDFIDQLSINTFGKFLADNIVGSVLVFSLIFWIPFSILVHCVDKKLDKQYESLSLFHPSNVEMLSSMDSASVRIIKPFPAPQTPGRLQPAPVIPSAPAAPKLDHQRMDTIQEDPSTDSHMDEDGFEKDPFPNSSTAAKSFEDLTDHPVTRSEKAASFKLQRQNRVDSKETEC
SKN-1 block: suppressors of acrylamide-induced Pgst-4::GFP reporter in worms, primary screen, SKN-1 inhibitor project, whole organism, uHTS, GFP/RFP fluorescence ratio, strain VP596 | inhibition, % at 21.8 µM | C. elegans VP596 Pgst-4::GFP/RFP ratio, 24 h | AID 624304, 2012 | hit rate 0.49% among 360,000;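 active means interference check ratio from 0.5 to 1.5 plus GFP to RFP signal ratio inhibition reaching or exceeding a fixed threshold, cut at about 30% in these data, passing the limit was not always enough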
NR3A LBD binder: binders of NR3A ligand-binding domain, primary screen, biophysical, differential scanning fluorimetry, uHTS; hit rate 2.5% among 340,000; Glutamate receptor ionotropic, NMDA 3A (GRIN3A) ligand-binding domain; NR3A LBD differential scanning fluorimetry, Tm shift; 0% = protein alone, 100% = glycine-bound protein; Tm shift relative to glycine control, % at 25 µM; AID 1259313, 2017;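 active means melting temperature shift of at least 10% of the positive control shift, at one fixed dose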
MPTP counter: fluorescence retest of MPTP screen hits in isolated mitochondria, single concentration; hit rate 78% among 5,000; shares compounds with MPTP inh; membrane potential, Rhodamine 123 fluorescence; inhibition, % at 10 µM; in the data active means inhibition above about 22%;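 further: 0% = DMSO vehicle and 100% = positive control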
MPTP swell DR: mitochondrial permeability transition pore inhibitors, dose response, biochemical, absorbance, uHTS hits; shares compounds with MPTP inh; isolated mitochondria swelling; IC50, µM; hit rate 58% among 780; AID 651561, 2012; in the data active means IC50 below about 20 µM
MPTP cs DR: fluorescent counter-screen in isolated mitochondria, dose response, counter-screen for MPTP inhibitor project, biochemical, fluorescence, uHTS hits. hit rate 49% among 780. isolated mitochondria counterscreen, fluorescence read-out. shares compounds with MPTP inh. IC50, µM; in the data active means IC50 below about 80 µM
Starred values were filed as active, the others as inactive; i = inactive; . = no result given. An excerpt weighted towards active compounds, which were near 4.7% of everything screened.

SMILES	MT1-MMP act inh	ADAM10 inh	MPTP inh	ADAM17 inh	SKN-1 block	NR3A LBD binder	MPTP counter	others
O=S(=O)(c1ccc(NC(=S)NCc2ccco2)cc1)N1CCCCC1	-0.4	14.6	78.6*	-2.3	6.5	1.5	92.1*
COc1cccc(-c2cc(C(=O)Nc3c(C)nn(Cc4ccccc4)c3C)no2)c1	-7.6	.	-1.0	.	24.8	-1.3	.
CN(C(=O)COc1ccccc1C(=O)NCCOc1ccccc1)c1ccccc1	-17.2	-15.9	51.4*	3.0	3.1	-4.9	31.5*
O=C(Nc1cc2c(=O)n(-c3ccc(Oc4ccccc4)cc3)ccc2oc1=O)c1ccccc1	-4.3	-18.8	3.0	-5.8	14.4	-2.8	.
Cc1cc(-c2ccc(C)c(S(=O)(=O)NCCCN3CCN(c4ccccc4F)CC3)c2)on1	-3.9	0.3	72.5*	-3.4	23.4	-8.8	84.8*
COc1ccc(CNC(=O)CN(C(=O)c2csnn2)c2cccc(F)c2)cc1	0.5	-0.8	-0.9	-3.0	-1.8	-2.3	.
C(=C\c1nc(N2CCCCCC2)c2ccccc2n1)/c1ccccc1	12.9	-26.5	65.0*	-8.3	10.6	-7.5	93.3*
Cc1cc(=O)oc2cc(O)cc(O)c12	-2.6	i	0.2	i	-2.9	-5.2	.
CCOc1ccc2nc(NCCNC(=O)c3cc(OC)c(OC)c(OC)c3)c(C#N)cc2c1	0.7	-28.2	0.3	-11.9	-3.6	2.7	.
O=S(=O)(c1cc(C(F)(F)F)ccc1Cl)N1CCN(c2ncnc3ccccc23)CC1	-7.4	-4.1	93.4*	-5.9	6.4	-1.6	104.8*
CCOC(=O)C(=N/O)/C(C)=N/NC(=O)C(=O)Nc1ccc(Cl)cc1	5.5	6.4	81.8*	-3.9	-8.0	-2.2	68.7*
c1cncc(-c2ccc3ncnc(NCc4ccc5c(c4)OCO5)c3c2)c1	-11.3	-7.8	0.2	-0.6	-1.4	-3.5	.
COCCN1Cc2cccc(C(=O)Nc3ccc(-c4nc5ccccc5[nH]4)cc3)c2C1=O	-5.2	-40.2	1.8	-10.0	4.6	3.0	.
NC(c1csc(Nc2cc(Oc3ccccc3)ncn2)n1)c1ccccc1Cl (configuration not stated)	-3.5	-7.3	4.0	2.0	10.9	.	.
CCCCNC(=O)c1onc(CSc2ccc(F)c(F)c2)c1C(=O)O	7.0	3.0	1.4	-3.9	30.5	-0.3	.
O=C(CCc1ccccc1)NC(NC(=S)Nc1cccc(Cl)c1)C(Cl)(Cl)Cl (configuration not stated)	-0.6	-15.5	94.3*	-5.4	9.5	37.8*	78.1*
CC1=NNC(=O)C1CC(=O)N/N=C(\C)c1cccs1 (configuration not stated)	5.3	-5.9	-1.0	-4.4	-3.6	-3.0	.
Cc1[nH]n(C(N)=S)c(=O)c1C(c1ccccc1)C(C#N)C#N (configuration not stated)	-0.6	0.3	2.0	-1.4	-4.1	-1.1	.
NC(N)=N/N=C/c1cccc([N+](=O)[O-])c1O	2.8	-3.4	-0.3	0.1	18.3	-3.8	.
Cc1cc(C)c2nc(N(CCCN(C)C)C(=O)C3=COCCO3)sc2c1	-3.6	-3.4	61.3*	-5.8	0.9	-0.3	-15.7	MPTP swell DR=11.8*;MPTP cs DR=>80
CCOc1ccc(CCNC(=O)C2CCCN(S(=O)(=O)c3c(C)n[nH]c3C)C2)cc1OCC (configuration not stated)	1.4	3.5	3.2	4.7	-1.3	0.7	.
CCOC(=O)c1c(-c2ccc(C)cc2)cn2ccccc12	2.7	i	3.3	-319.3	-14.6	-16.5	.
Cc1ccc(-n2c(=O)c3sccc3n(Cc3cc(=O)n4ccccc4n3)c2=O)cc1F	.	-11.0	.	-2.9	.	.	.
CCC(C)Nc1nc(OC(C(F)(F)F)C(F)(F)F)nc(OC(C(F)(F)F)C(F)(F)F)n1 (configuration not stated)	6.2	2.5	60.0*	0.4	-27.8	0.9	59.6*
C[C@H]1COc2cc(N(C)CCO)ccc2S(=O)(=O)N1	2.4	-2.5	-2.1	-2.0	0.3	.	.
SMILES	MT1-MMP act inh	ADAM10 inh	MPTP inh	ADAM17 inh	SKN-1 block	NR3A LBD binder	MPTP counter	others
O=[N+]([O-])c1cccc(NC(=S)Nc2nc(-c3ccccc3Cl)cs2)c1	-3.8	1.8	86.6*	3.2	-5.7	16.8*	76.2*
CCCCCc1cc(O)c2c(C)cc(=O)oc2c1	-5.2	-11.5	86.2*	-3.6	5.6	-5.1	79.4*
CSc1cccc(NC(=O)/C=C/c2cccc(Cl)c2)c1	2.1	15.1	72.9*	7.2	14.5	67.4*	81.9*
O=C(NC1CCCCC1)c1cc([N+](=O)[O-])ccc1N1CCCCC1	-4.8	-6.5	-0.2	-3.2	6.0	-1.5	.
O=[N+]([O-])c1ccc(O)c(-c2nc(-c3ccccc3)c(-c3cccs3)[nH]2)c1	4.0	-3.3	91.0*	-2.4	6.6	29.8*	85.8*
Cc1cc(C)c2nc(N(CCCN(C)C)C(=O)c3ccc4c(c3)OCCO4)sc2c1	-1.7	3.4	88.7*	-3.1	-5.0	3.4	-18.2
S=C(NCc1cccs1)Nc1cc(Cl)cc(Cl)c1	-0.9	9.0	89.5*	3.3	-1.8	12.1*	78.2*
CC(C)COc1ccc(-c2nn(-c3ccccc3)cc2CO)cc1	3.5	11.9	0.2	6.5	12.5	7.4	.
N#Cc1ccc(-n2nnc3ccccc3c2=O)c([N+](=O)[O-])c1	8.4	1.8	-0.2	-5.4	21.7	2.9	.
O=C1c2ccccc2C2=Nc3ccccc3SC(c3cccc(F)c3)C12 (configuration not stated)	-5.4	17.6	81.1*	8.1	2.1	1.6	66.2*
N#Cc1c(C(F)(F)F)cc(-c2ccc(Cl)cc2)[nH]c1=O	-1.8	i	92.6*	i	-6.6	-8.3	82.1*
CCOC(=O)NC(=O)CN1C(=O)NC(C)(c2ccccc2)C1=O (configuration not stated)	10.3	-2.2	0.4	-4.6	0.8	-8.1	.
COc1ccc(-c2[nH]c(-c3cc(OC)c4c(c3)OCO4)nc2-c2ccccc2)cc1	-3.9	-236.7	94.7*	-110.9	1.0	2.5	69.2*
O=[N+]([O-])c1ccc2c(c1N1CCCCC1)=NC1(CCCCC1)[N+]=2[O-]	0.0	-0.7	57.8*	0.1	4.5	-2.3	35.7*

Screening data as filed in PubChem BioAssay.
